This note sets out measurements from ChEMBL document CHEMBL1135734, “Side-chain lactam-bridge conformational constraints differentiate the activities of salmon and human calcitonins and reveal a new design concept for potent calcitonin analogues” (J Med Chem, 2002).

Positions of bridges follow the written chain, without caps; N, C: chain ends. Residues, ends and D or L forms follow the SMILES beside them.

The target in test [1] is T1, Calcitonin receptor (Rattus norvegicus) (UniProt P32214).
T1 sequence (whole entry): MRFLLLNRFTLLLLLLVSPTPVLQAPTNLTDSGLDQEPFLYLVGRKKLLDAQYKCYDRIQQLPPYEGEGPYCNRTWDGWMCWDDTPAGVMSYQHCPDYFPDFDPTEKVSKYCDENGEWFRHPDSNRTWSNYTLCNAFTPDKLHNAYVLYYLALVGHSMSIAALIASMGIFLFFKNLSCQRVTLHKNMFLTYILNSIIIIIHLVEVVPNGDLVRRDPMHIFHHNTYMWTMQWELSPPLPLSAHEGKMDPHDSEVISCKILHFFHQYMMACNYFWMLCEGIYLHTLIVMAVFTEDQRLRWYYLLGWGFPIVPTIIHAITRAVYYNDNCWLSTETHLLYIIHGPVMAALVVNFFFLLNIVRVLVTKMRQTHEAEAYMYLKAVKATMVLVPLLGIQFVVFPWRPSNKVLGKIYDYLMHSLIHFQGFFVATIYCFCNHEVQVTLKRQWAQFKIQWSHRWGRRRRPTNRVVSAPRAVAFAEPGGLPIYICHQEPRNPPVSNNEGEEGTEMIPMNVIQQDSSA
The test is described as follows: Affinity for calcitonin receptor of rat brain relative to [125I]-salmon calcitonin. In short, it runs like this: (§1)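 Male Sprague–Dawley rat (250–350 g) brain membranes (~0.63 mg protein/tube) were shaken on ice for 30 min with 10 pM final [125I-Tyr22]sCT and competitor in 50 mM Tris-HCl pH 7.4 with 34 μM bacitracin. Tubes were centrifuged and the pellets washed, SDS-solubilized and scintillation counted. Nonspecific binding was taken with 1 μM sCT. IC50 came from probit analysis, and relative affinity set sCT = 100%.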

The target in test [2] is T2, Calcitonin receptor (Homo sapiens) (UniProt P30988).
T2 sequence (whole entry): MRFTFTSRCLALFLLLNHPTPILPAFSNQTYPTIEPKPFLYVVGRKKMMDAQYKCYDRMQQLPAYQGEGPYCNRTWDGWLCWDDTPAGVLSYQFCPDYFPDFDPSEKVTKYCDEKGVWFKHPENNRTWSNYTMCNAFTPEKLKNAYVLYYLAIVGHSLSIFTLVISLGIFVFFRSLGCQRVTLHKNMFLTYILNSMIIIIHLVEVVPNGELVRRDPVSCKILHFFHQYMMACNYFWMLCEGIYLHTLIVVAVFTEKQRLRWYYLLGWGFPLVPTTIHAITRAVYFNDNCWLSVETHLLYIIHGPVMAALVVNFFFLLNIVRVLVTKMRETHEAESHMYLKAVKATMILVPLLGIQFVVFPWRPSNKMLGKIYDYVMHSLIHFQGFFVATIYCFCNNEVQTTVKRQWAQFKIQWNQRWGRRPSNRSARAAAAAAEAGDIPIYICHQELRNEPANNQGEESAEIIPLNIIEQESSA

For test [3], the target named is T3, Calcitonin receptor (Rattus norvegicus, UniProt P32214).
T3 sequence (P32214 whole entry): T1 sequence (whole entry)
Briefly: Displacement of [125I]-salmon calcitonin (sCT) from calcitonin receptor of rat brain. The procedure, abridged:
as §1

Test [4] concerns the target T4, Calcitonin receptor (Homo sapiens, UniProt P30988).
T4 sequence (P30988 whole entry): T2 sequence (whole entry)
The test is described as follows: Inhibition of [125I]-salmon calcitonin (sCT) binding to human calcitonin receptor I1 expressed in HEK293 cells. The note with it: hek293. The format is cell-based.

As for `CC(C)C[C@H](NC(=O)[C@H](CCCCN)NC(=O)CNC(=O)[C@H](CC(C)C)NC(=O)[C@@H](NC(=O)[C@H](CS)NC(=O)[C@@H](NC(=O)[C@H](CO)NC(=O)[C@H](CC(C)C)NC(=O)[C@H](CC(N)=O)NC(=O)[C@H](CO)NC(=O)[C@@H](N)CS)[C@@H](C)O)C(C)C)C(=O)N[C@@H](CO)C(=O)N[C@@H](CCC(N)=O)C(=O)N[C@@H](CCC(=O)O)C(=O)N[C@@H](CC(C)C)C(=O)N[C@@H](Cc1c[nH]cn1)C(=O)N[C@@H](CCCCN)C(=O)N[C@@H](CC(C)C)C(=O)N[C@@H](CCC(N)=O)C(=O)N[C@H](C(=O)N[C@@H](Cc1ccc(O)cc1)C(=O)N1CCC[C@@H]1C(=O)N[C@@H](CCCN=C(N)N)C(=O)N[C@H](C(=O)N[C@@H](CC(N)=O)C(=O)N[C@H](C(=O)NCC(=O)N[C@@H](CO)C(=O)NCC(=O)N[C@H](C(=O)N1CCC[C@@H]1C(N)=O)[C@@H](C)O)[C@@H](C)O)[C@@H](C)O)[C@@H](C)O`, in test [1], the Relative affinity was found to be 100. Moreover, the ED50 in test [2] is 115 pM.

For `CC(C)C[C@H](NC(=O)[C@H](CCCCN)NC(=O)CNC(=O)[C@H](CC(C)C)NC(=O)[C@@H](NC(=O)[C@H](CS)NC(=O)[C@@H](NC(=O)[C@H](CO)NC(=O)[C@H](CC(C)C)NC(=O)[C@H](CC(N)=O)NC(=O)[C@H](CO)NC(=O)[C@@H](N)CS)[C@@H](C)O)C(C)C)C(=O)N[C@@H](CO)C(=O)N[C@@H](CCC(N)=O)C(=O)N[C@@H](CCC(=O)O)C(=O)N[C@@H](CC(C)C)C(=O)N[C@H]1CC(=O)NCCC[C@@H](C(=O)N[C@@H](Cc2ccc(O)cc2)C(=O)N2CCC[C@@H]2C(=O)N[C@@H](CCCN=C(N)N)C(=O)N[C@H](C(=O)N[C@@H](CC(N)=O)C(=O)N[C@H](C(=O)NCC(=O)N[C@@H](CO)C(=O)NCC(=O)N[C@H](C(=O)N2CCC[C@@H]2C(N)=O)[C@@H](C)O)[C@@H](C)O)[C@@H](C)O)NC(=O)[C@H](Cc2cn(N)cn2)NC(=O)[C@H](CC(C)C)NC(=O)[C@H](CCCCN)NC1=O`, the Relative affinity in test [1] was 150. The ED50 in test [2] was found to be 53 pM.

With `CCCC[C@H](NC(=O)[C@H](Cc1c[nH]cn1)NC(=O)[C@H](CC(C)C)NC(=O)[C@H](CCCCN)NC(=O)[C@H](CC(N)=O)NC(=O)[C@H](CC(C)C)NC(=O)[C@H](CCC(=O)O)NC(=O)[C@H](CCC(N)=O)NC(=O)[C@H](CO)NC(=O)[C@H](CC(C)C)NC(=O)[C@H](CCCCN)NC(=O)CNC(=O)[C@H](CC(C)C)NC(=O)[C@@H](NC(=O)[C@H](CS)NC(=O)[C@@H](NC(=O)[C@H](CO)NC(=O)[C@H](CC(C)C)NC(=O)[C@H](CC(N)=O)NC(=O)[C@H](CO)NC(=O)[C@@H](N)CS)[C@@H](C)O)C(C)C)C(=O)N[C@@H](Cc1ccc(O)cc1)C(=O)N1CCC[C@@H]1C(=O)N[C@@H](CCCN=C(N)N)C(=O)N[C@H](C(=O)N[C@@H](CC(N)=O)C(=O)N[C@H](C(=O)NCC(=O)N[C@@H](CO)C(=O)NCC(=O)N[C@H](C(=O)N1CCC[C@@H]1C(N)=O)[C@@H](C)O)[C@@H](C)O)[C@@H](C)O`, the Relative affinity in test [1] stood at 92. Besides, the ED50 in test [2] came to 46 pM.

`CC(C)C[C@H](NC(=O)[C@H](CCCCN)NC(=O)CNC(=O)[C@H](CC(C)C)NC(=O)[C@@H](NC(=O)[C@H](CS)NC(=O)[C@@H](NC(=O)[C@H](CO)NC(=O)[C@H](CC(C)C)NC(=O)[C@H](CC(N)=O)NC(=O)[C@H](CO)NC(=O)[C@@H](N)CS)[C@@H](C)O)C(C)C)C(=O)N[C@@H](CO)C(=O)N[C@@H](CCC(N)=O)C(=O)N[C@@H](CCC(=O)O)C(=O)N[C@@H](CC(C)C)C(=O)N[C@H]1CC(=O)NCCCC[C@@H](C(=O)N[C@@H](Cc2ccc(O)cc2)C(=O)N2CCC[C@@H]2C(=O)N[C@@H](CCCN=C(N)N)C(=O)N[C@H](C(=O)N[C@@H](CC(N)=O)C(=O)N[C@H](C(=O)NCC(=O)N[C@@H](CO)C(=O)NCC(=O)N[C@H](C(=O)N2CCC[C@@H]2C(N)=O)[C@@H](C)O)[C@@H](C)O)[C@@H](C)O)NC(=O)[C@H](Cc2cn(N)cn2)NC(=O)[C@H](CC(C)C)NC(=O)[C@H](CCCCN)NC1=O`: the Relative affinity in test [1] was found to be 210. The ED50 in test [2] came out at 75 pM.

Consider `CC[C@H](C)[C@H](NC(=O)[C@H](C)NC(=O)[C@@H](NC(=O)[C@H](CCC(N)=O)NC(=O)[C@@H]1CCCN1C(=O)[C@H](Cc1ccccc1)NC(=O)[C@@H](N[C@@H](Cc1c[nH]cn1)C(=O)N[C@@H](Cc1ccccc1)C(=O)[C@@H]1CCCN1C(=O)[C@H](CC(N)=O)NC(=O)[C@H](Cc1ccccc1)NC(=O)[C@H](CC(=O)O)NC(=O)[C@H](CCC(N)=O)NC(=O)[C@@H](NC(=O)[C@H](Cc1ccc(O)cc1)NC(=O)[C@@H](NC(=O)CNC(=O)[C@H](CC(C)C)NC(=O)[C@H](CCSC)NC(=O)[C@H](CS)NC(=O)[C@@H](NC(=O)[C@H](CO)NC(=O)[C@H](CC(C)C)NC(=O)[C@H](CC(N)=O)NC(=O)CNC(=O)[C@@H](N)CS)[C@@H](C)O)[C@@H](C)O)[C@@H](C)O)[C@@H](C)O)[C@H](C)O)C(=O)NCC(=O)N[C@H](C(=O)NCC(=O)N[C@@H](C)C(=O)N1CCC[C@H]1C(N)=O)C(C)C`, for which, in test [1], the Relative affinity worked out at 0.02. For the same molecule, the ED50 in test [2] came out at 99000 pM.

`CC[C@H](C)[C@H](NC(=O)[C@H](C)NC(=O)[C@@H](NC(=O)[C@H](CCC(N)=O)NC(=O)[C@H]1CCCN1C(=O)[C@H](Cc1ccccc1)NC(=O)[C@@H](NC(Cc1c[nH]cn1)C(=O)N[C@@H](Cc1ccccc1)C(=O)[C@H](CCCCN)NC(=O)[C@H](CC(N)=O)NC(=O)[C@H](Cc1ccccc1)NC(=O)[C@H](CC(=O)O)NC(=O)[C@H](CCC(N)=O)NC(=O)[C@@H](NC(=O)[C@H](Cc1ccc(O)cc1)NC(=O)[C@@H](NC(=O)CNC(=O)[C@H](CC(C)C)NC(=O)[C@H](CCSC)NC(=O)[C@H](CS)NC(=O)[C@@H](NC(=O)[C@H](CO)NC(=O)[C@H](CC(C)C)NC(=O)[C@H](CC(N)=O)NC(=O)CNC(=O)[C@@H](N)CS)[C@@H](C)O)[C@@H](C)O)[C@@H](C)O)[C@@H](C)O)[C@@H](C)O)C(=O)NCC(=O)N[C@H](C(=O)NCC(=O)N[C@@H](C)C(=O)N1CCC[C@@H]1C(N)=O)C(C)C` (some centres undefined): the Relative affinity in test [1] was found to be 0.015. In addition, the ED50 in test [2] was 600 pM.

As for `CC[C@H](C)[C@H](NC(=O)[C@H](C)NC(=O)[C@@H](NC(=O)[C@H](CCC(N)=O)NC(=O)[C@@H]1CCCN1C(=O)[C@H](Cc1ccccc1)NC(=O)[C@@H]1CCCCNC(=O)C[C@H](NC(=O)[C@H](Cc2ccccc2)NC(=O)[C@H](CC(=O)O)NC(=O)[C@H](CCC(N)=O)NC(=O)[C@@H](NC(=O)[C@H](Cc2ccc(O)cc2)NC(=O)[C@@H](NC(=O)CNC(=O)[C@H](CC(C)C)NC(=O)[C@H](CCSC)NC(=O)[C@@H]2CSSC[C@H](N)C(=O)NCC(=O)N[C@@H](CC(N)=O)C(=O)N[C@@H](CC(C)C)C(=O)N[C@@H](CO)C(=O)N[C@@H]([C@@H](C)O)C(=O)N2)[C@@H](C)O)[C@@H](C)O)C(=O)N[C@@H](CCCCN)C(=O)N[C@@H](Cc2ccccc2)C(=O)N[C@@H](Cc2cnc[nH]2)C(=O)N1)[C@@H](C)O)C(=O)NCC(=O)N[C@H](C(=O)NCC(=O)N[C@@H](C)C(=O)N1CCC[C@H]1C(N)=O)C(C)C` (H-CGNLSTCMLGTYTQDFDKFHKFPQTAIGVGAP-NH2; disulfide 1-7; lactam 17-21), the IC50 on Calcitonin receptor [3] turned out to be 60000 pM. The Ki at Calcitonin receptor [4] worked out at 195000 pM.
